Test results published in ChEMBL document CHEMBL3108697, “Design of an amide N-glycoside derivative of β-glucogallin: a stable, potent, and specific inhibitor of aldose reductase” (J Med Chem, 2014).
Each block holds one compound with its values, some of them ahead of it. Calls of active or inactive are those of the source. The calls are words filed in the database; no cut-off is given here.

Columns and labels:
[1] = molecular target: T1, Aldo-keto reductase family 1 member B1 (Homo sapiens, UniProt P15121); test: Inhibition of human recombinant AKR1B1 expressed in Escherichia coli using DL-glyceraldehyde as substrate after 5 mins by spectrophotometry
In short: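 Enzyme inhibition was tested with recombinant human AKR1B1, using the natural substrate glyceraldehyde.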

[2] = molecular target: T2, Aldo-keto reductase family 1 member A1 (Homo sapiens) (UniProt P14550); test: Inhibition of AKR1A1 (unknown origin) using DL-glyceraldehyde as substrate at 15 uM after 5 mins by spectrophotometry
T2 sequence (whole entry): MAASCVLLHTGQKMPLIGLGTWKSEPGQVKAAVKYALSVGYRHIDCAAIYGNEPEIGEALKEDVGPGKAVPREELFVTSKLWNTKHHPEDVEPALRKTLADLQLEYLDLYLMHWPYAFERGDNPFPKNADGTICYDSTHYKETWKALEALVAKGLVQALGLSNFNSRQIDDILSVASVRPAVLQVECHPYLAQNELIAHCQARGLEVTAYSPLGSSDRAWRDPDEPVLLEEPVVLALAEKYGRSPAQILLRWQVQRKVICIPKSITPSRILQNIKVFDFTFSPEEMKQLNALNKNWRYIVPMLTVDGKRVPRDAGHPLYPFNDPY

[3] = molecular target: Aldo-keto reductase family 1 member B10 (Homo sapiens) (UniProt O60218); test: Inhibition of AKR1B10 (unknown origin) using DL-glyceraldehyde as substrate at 15 uM after 5 mins by spectrophotometry
Aldo-keto reductase family 1 member B10 (Homo sapiens), sequence (O60218 whole entry, looked up): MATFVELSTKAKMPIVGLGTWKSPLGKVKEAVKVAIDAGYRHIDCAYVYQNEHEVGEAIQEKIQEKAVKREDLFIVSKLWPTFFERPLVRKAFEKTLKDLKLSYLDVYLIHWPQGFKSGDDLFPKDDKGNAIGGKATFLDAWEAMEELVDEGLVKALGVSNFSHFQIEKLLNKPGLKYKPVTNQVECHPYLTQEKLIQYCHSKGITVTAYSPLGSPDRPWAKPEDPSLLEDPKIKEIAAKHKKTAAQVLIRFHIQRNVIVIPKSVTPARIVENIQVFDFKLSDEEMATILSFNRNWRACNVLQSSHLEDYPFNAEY

[4] = molecular target: T1, Aldo-keto reductase family 1 member B1; test: Inhibition of human AKR1B1 expressing in PAR40 C57BL6 mouse lens assessed as inhibition of glucose-induced sorbitol accumulation at 25 to 50 uM after 72 hrs by colorimetric assay; details: Lens of camera-type eye
In short: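 Lenses were taken from transgenic mice overexpressing human AKR1B1, and from wild-type mice. They were cultured ex vivo with 27.5 mM glucose and given vehicle (H₂O) or compound at 25 and 50 μM for 72 h. Sorbitol accumulation was measured.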

[5] = Stability of the compound in aqueous sulfuric acid solution assessed as compound remaining at 250 uM at pH 0.33 at 80 degC after 6 days by HPLC analysis; type: physicochemical; details: read-out: Stability
In short: (§1)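 Compound kept in aqueous sulfuric acid (pH = 0.33) with heating at 80 °C. Intact compound remaining was quantified by HPLC against calibration curves.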

[6] = molecular target: Aldo-keto reductase family 1 member B1 (Mus musculus) (UniProt P45376); test: Inhibition of AKR1B1 in mouse RAW264.7 cells assessed as inhibition of sorbitol accumulation at 50 uM after 24 hrs by colorimetric assay; type: cell-based
In short: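 Raw264.7 murine macrophages were incubated with compound for 24 h, then harvested. Intracellular sorbitol accumulation served as the read-out of AKR1B1 activity.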

[7] = Drug degradation in aqueous sulfuric acid solution at 250 uM at pH 0.33 at 80 degC after 15 mins by HPLC analysis; type: physicochemical; details: read-out: Drug degradation; in short: as §1
[8] = Drug degradation in aqueous sulfuric acid solution at 250 uM at pH 0.33 at 80 degC after 30 mins by HPLC analysis; type: physicochemical; details: buffer, pH 0.33, 0.5 h; in short: as §1

inhibition [1]: inactive
SMILES: OC[C@H]1O[C@@H](n2cc(-c3cc(O)c(O)c(O)c3)nn2)[C@H](O)[C@@H](O)[C@@H]1O

inhibition [1]: inactive
SMILES: OC[C@H]1O[C@@H](OCc2cn(Cc3cc(O)c(O)c(O)c3)nn2)[C@H](O)[C@@H](O)[C@@H]1O

inhibition [2]: inactive
inhibition [3]: inactive
IC50 [1]: 9 µM
inhibition [4]: 80%
remaining at 144 h, 250 µM [5]: 96%
inhibition [6]: 50%
SMILES: O=C(N[C@@H]1O[C@H](CO)[C@@H](O)[C@H](O)[C@H]1O)c1cc(O)c(O)c(O)c1

inhibition [1]: inactive
SMILES: OC[C@H]1O[C@@H](OCCc2cc(O)c(O)c(O)c2)[C@H](O)[C@@H](O)[C@@H]1O

inhibition [2]: inactive
degraded at 0.25 h, 250 µM [7]: 76%
inhibition [3]: inactive
Stability [8]: Unstable
IC50 [1]: 8 µM
inhibition [4]: 74%
inhibition [6]: 50%
SMILES: O=C(O[C@@H]1O[C@H](CO)[C@@H](O)[C@H](O)[C@H]1O)c1cc(O)c(O)c(O)c1

inhibition [1]: inactive
SMILES: O=C(Cc1cc(O)c(O)c(O)c1)N[C@@H]1O[C@H](CO)[C@@H](O)[C@H](O)[C@H]1O

inhibition [1]: inactive
SMILES: OC[C@H]1O[C@@H](OCCCc2cc(O)c(O)c(O)c2)[C@H](O)[C@@H](O)[C@@H]1O
